Laboratory results from ChEMBL document CHEMBL1148625, “3-(1,1-dioxo-2H-(1,2,4)-benzothiadiazin-3-yl)-4-hydroxy-2(1H)-quinolinones, potent inhibitors of hepatitis C virus RNA-dependent RNA polymerase” (J Med Chem, 2006).

Biological target: RNA-directed RNA polymerase (Hepacivirus hominis, UniProt O39930)
Test: Inhibitory activity against HCV delta 21 NS5B RNA polymerase by SPA assay
Design: species or system Hepatitis C virus subtype 1b
Settings: not given

RNA-directed RNA polymerase, sequence (O39930 whole entry): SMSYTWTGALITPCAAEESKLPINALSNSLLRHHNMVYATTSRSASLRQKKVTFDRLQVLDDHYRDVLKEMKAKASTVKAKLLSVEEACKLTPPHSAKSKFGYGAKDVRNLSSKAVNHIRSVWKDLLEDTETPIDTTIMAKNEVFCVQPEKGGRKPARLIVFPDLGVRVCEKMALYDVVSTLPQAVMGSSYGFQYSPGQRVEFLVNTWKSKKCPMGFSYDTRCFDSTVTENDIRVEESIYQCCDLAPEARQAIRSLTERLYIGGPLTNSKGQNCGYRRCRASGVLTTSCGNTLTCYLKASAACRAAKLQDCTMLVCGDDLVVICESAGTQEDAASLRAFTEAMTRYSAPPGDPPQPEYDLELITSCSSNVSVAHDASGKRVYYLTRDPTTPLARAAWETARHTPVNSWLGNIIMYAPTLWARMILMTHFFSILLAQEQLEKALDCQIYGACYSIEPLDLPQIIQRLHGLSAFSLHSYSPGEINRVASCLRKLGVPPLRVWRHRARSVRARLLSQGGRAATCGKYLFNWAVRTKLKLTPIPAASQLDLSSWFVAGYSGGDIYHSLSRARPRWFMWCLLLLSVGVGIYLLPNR

| SMILES | IC50 |
| --- | --- |
| O=c1c(C2=NS(=O)(=O)c3ccccc3N2)c(O)c2ccccc2n1Cc1ccoc1 | 0.027 µM |
| CCCCn1c(=O)c(-c2nc3ccccc3[nH]2)c(O)c2ccccc21 | > 10 µM |
| O=c1c(C2=Nc3ccccc3S(=O)(=O)N2)c(O)c2ccccc2n1CCCCO | 1.3 µM |
| CC(C)CCn1c(=O)c(C2=Nc3ccccc3S(=O)(=O)N2)cc2ccccc21 | > 10 µM |
| O=c1c(C2=NS(=O)(=O)c3ccccc3N2)c(O)c2ccccc2n1CC1CCOC1 (stereo not given) | 0.484 µM |
| O=c1c(C2=Nc3ccccc3S(=O)(=O)N2)c(O)c2ccccc2n1Cc1ccc([N+](=O)[O-])cc1 | 2.44 µM |
| O=c1c(C2=NS(=O)(=O)c3ccccc3N2)c(O)c2ccccc2n1CCN1CCCC1 | > 10 µM |
| O=C(O)CCCn1c(=O)c(C2=Nc3ccccc3S(=O)(=O)N2)c(O)c2ccccc21 | > 10 µM |
| O=c1c(C2=NS(=O)(=O)c3ccccc3N2)c(O)c2ccccc2n1CCO | > 10 µM |
| CS(=O)(=O)CCn1c(=O)c(C2=Nc3ccccc3S(=O)(=O)N2)c(O)c2ccccc21 | 2.32 µM |

More lines, now with the values ahead:

| IC50 | SMILES |
| --- | --- |
| 0.032 µM | Nc1ccc2c(c1)c(O)c(C1=NS(=O)(=O)c3ccccc3N1)c(=O)n2CCC1CC1 |
| 0.043 µM | CC(C)CCn1c(=O)c(C2=NS(=O)(=O)c3ccccc3N2)c(O)c2cc(Cl)ccc21 |
| 0.048 µM | CC(C)(C)CCn1c(=O)c(C2=NS(=O)(=O)c3ccccc3N2)c(O)c2cc(NCCO)ccc21 |
| 0.2 µM | CCCCn1c(=O)c(C2=NS(=O)(=O)c3ccccc3N2)c(O)c2ccccc21 |
| 0.034 µM | CC(C)CCn1c(=O)c(C2=Nc3ccccc3S(=O)(=O)N2)c(O)c2cc(OCC#N)ccc21 |
| 0.106 µM | O=c1c(C2=NS(=O)(=O)c3ccccc3N2)c(O)c2ccccc2n1CCCC(F)(F)F |

Biological target: RNA-directed RNA polymerase (Hepacivirus hominis) (UniProt O39930)
Sequence (O39930 1-591): as the sequence (O39930 whole entry) above
Test: Inhibition of HCV RNA replication in Huh7 cells
Assay type: functional, cell-based
Settings: Huh-7
Outline: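 Huh-7 subgenomic replicon cells were seeded at 3 × 10³/well in DMEM with 10% FCS, 1% NEAA and 1 mg/mL G418, and allowed 4 h to attach. Eleven 2.5-fold DMSO dilutions were added (final 10,000 to 1.0 nM) and cells incubated 40 h. Neo RNA was measured by TaqMan RT-PCR, normalised to cyclophilin against DMSO controls; n = 8 wells per dilution.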

| SMILES | EC90 |
| --- | --- |
| O=c1c(C2=NS(=O)(=O)c3ccccc3N2)c(O)c2ccccc2n1Cc1ccoc1 | 2.53 µM |
| O=c1c(C2=NS(=O)(=O)c3ccccc3N2)c(O)c2ccccc2n1-c1ccccc1 | 1.87 µM |

The next lines start with the values.

| EC90 | SMILES |
| --- | --- |
| 2.41 µM | CC(C)CCn1c(=O)c(C2=NS(=O)(=O)c3ccccc3N2)c(O)c2cc(OCC(N)=O)ccc21 |
| 9.61 µM | CC(C)CCn1c(=O)c(C2=NS(=O)(=O)c3ccccc3N2)c(O)c2cc(NCC(=O)O)ccc21 |
| 0.593 µM | Nc1ccc2c(c1)c(O)c(C1=NS(=O)(=O)c3ccccc3N1)c(=O)n2CCC1CC1 |
| 3.83 µM | CC(C)CCn1c(=O)c(C2=NS(=O)(=O)c3ccccc3N2)c(O)c2cc(Cl)ccc21 |
| 1.44 µM | CC(C)(C)CCn1c(=O)c(C2=NS(=O)(=O)c3ccccc3N2)c(O)c2cc(NCCO)ccc21 |
| 3.76 µM | CCCCn1c(=O)c(C2=NS(=O)(=O)c3ccccc3N2)c(O)c2ccccc21 |
| 2.07 µM | CC(C)CCn1c(=O)c(C2=NS(=O)(=O)c3ccccc3N2)c(O)c2c(F)cccc21 |
| 1.19 µM | O=c1c(C2=NS(=O)(=O)c3ccccc3N2)c(O)c2ccccc2n1CC1CCC1 |
| 4.95 µM | CC(C)CCn1c(=O)c(C2=NS(=O)(=O)c3ccccc3N2)c(O)c2cc(F)ccc21 |
| 1.2 µM | CC(C)CCn1c(=O)c(C2=NS(=O)(=O)c3ccccc3N2)c(O)c2cc(N)ccc21 |
| 1.61 µM | CC(C)CCn1c(=O)c(C2=NS(=O)(=O)c3ccccc3N2)c(O)c2cc(OCC#N)ccc21 |
| 0.998 µM | CCOC(=O)CNc1ccc2c(c1)c(O)c(C1=NS(=O)(=O)c3ccccc3N1)c(=O)n2CCC(C)C |
